Assay outcomes as filed in PubChem.
D1 mod – allosterically modulates the human D1 dopamine receptor; P21728; HEK293 D1, CRE-luciferase, dopamine EC30 potentiation; actives deviate in either direction; B-score at 10 µM; 58,000 compounds, 5.9% hits; AID 641;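 active = luminescence count or its row- and column-corrected plate score outside the 99.7% band of the plate's sample wells, on either side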
TNAP act DEA – activators of human TNAP at intermediate phosphate acceptor. P05186. purified TNAP, CDP-star luminescence, 100 mM DEA, 30 min; active compounds read high; scale: 0 levamisole-inhibited, 1 vehicle-only enzyme. activation factor at 20 µM. 64,000 tested, under 10 active;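 active = activation factor of at least 2 at 20 µM, relative to controls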
S1P3 agonist – agonists of human S1P3 receptor. 60,000 compounds, 0.1% hits. Q99500. activation, % at 4.5 µM. AID 373. S1P3 NFAT-BLA reporter cells, agonism, FRET ratio; relative to 1 µM S1P, basal subtracted;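 active = activation above the screen-wide mean plus 3 SD, cut at about 4.5% in these data, passing the limit was not always enough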
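Assay system: stable CHO line with human S1P3, Gα16, NFAT-BLA reporter; Detection: FRET β-lactamase substrate fluorescence, excitation 405 nm, 460/535 nm emission ratio, background-subtracted; Read-out: percent activation versus median 1 µM S1P response, basal-subtracted, per plate; Incubation: cells plated overnight, compound 4 h 37 °C, substrate 2 h RT.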
M1 agonist – M1 muscarinic receptor agonism | CHO-M1 cells, Fluo-4 calcium fluorescence, agonist mode; active compounds read high | 64,000 compounds, 3% hits | B-score at 10 µM | AID 626;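 active = fluorescence rise, raw or as B-score row- and column-corrected plate score, outside the 99.7% band of its plate's samples, either direction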
M1 antagonist – blocks the rat M1 muscarinic receptor response to acetylcholine; P08482; CHO-M1 cells, Fluo-4 calcium, ACh EC80 antagonist mode; active compounds read low; B-score at 10 µM; 64,000 compounds, 3.4% hits;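 active = calcium fluorescence response, raw or row-and-column corrected B-score, differing from the plate sample mean either way at a set confidence level, mostly lower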
Target sequence (P08482 whole entry, looked up): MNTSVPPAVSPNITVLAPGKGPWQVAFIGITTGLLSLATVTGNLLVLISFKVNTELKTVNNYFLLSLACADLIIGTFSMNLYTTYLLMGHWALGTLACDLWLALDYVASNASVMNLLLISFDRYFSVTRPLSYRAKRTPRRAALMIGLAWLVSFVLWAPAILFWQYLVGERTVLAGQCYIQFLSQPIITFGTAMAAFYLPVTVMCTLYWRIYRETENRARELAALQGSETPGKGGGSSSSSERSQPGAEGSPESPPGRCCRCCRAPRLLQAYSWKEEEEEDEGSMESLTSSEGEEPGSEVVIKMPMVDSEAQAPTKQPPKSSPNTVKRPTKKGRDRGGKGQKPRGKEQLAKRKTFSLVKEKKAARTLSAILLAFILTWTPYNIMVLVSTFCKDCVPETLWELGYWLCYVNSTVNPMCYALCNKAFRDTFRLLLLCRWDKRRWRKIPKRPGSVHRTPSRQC
S1P1 ag pot – activates or potentiates agonism at human S1P1 receptor; 56,000 compounds, 0.57% hits; activation, % at 9.5 µM; P21453; S1P1 CRE-bla cells, forskolin, beta-lactamase FRET, potentiator mode; S1P1 agonist co-added at EC20, 2 nM; 100% = saturating reference agonist, 0% = basal;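 active = activation above a cutoff set at the mean activation of all tested compounds plus 3 SD, cut at about 54% in these data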;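 note: forskolin at 4 µM as EC80 and the EC20 agonist is SEW2871; 100% = SEW2871 at its EC100 plus forskolin at EC80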
M1 antag conf – confirmation of rat M1 muscarinic receptor antagonists | AID 677 | calcium response (max-min fluorescence) at 10 µM | shares compounds with M1 antagonist | CHO-M1 cells, Fluo-4 calcium, ACh EC80 antagonism; active compounds read low | 1,700 compounds, 43% hits;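 active = calcium response below the same-plate mean of wells given acetylcholine alone at its 80%-effect dose, minus 3 SD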;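 note: raw fluorescence intensity difference in arbitrary instrument units and not normalized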
mGluR4 antag – mGluR4 (human) activity, M1 antagonist secondary assay; AID 678; 1,700 compounds, 0.9% hits; fluorescence response (max-min) at 10 µM; CHO-mGluR4 calcium flux, Fluo-4 fluorescence, glutamate EC80; active compounds read low; shares compounds with M1 antagonist;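 active = fluorescence response below the plate's average for near-maximal glutamate wells, less 3 SD of those wells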;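 note: raw unnormalized fluorescence span taken in the window right after glutamate addition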
An asterisk follows results filed as active; / = not tested or not shown. Rows were chosen to be rich in hits. Some 11% of all compounds tested hit in one or more screens of this group.

SMILES | D1 mod | TNAP act DEA | S1P3 agonist | M1 agonist | M1 antagonist | S1P1 ag pot | M1 antag conf | mGluR4 antag
Cc1cc(C)cc(NC(=O)CSc2nnc(-c3ccccc3Br)o2)c1 | -0.213 | 0.9 | -0.2 | -0.559 | 0.463 | 5.5 | / | /
CCN1CCCC1CNC(=O)c1cc2c(-c3ccc(Cl)cc3)nn(C)c2s1 (stereo not given) | -1.77 | 0.9 | -0.7 | 0.325 | -4.04* | -55.1 | 430 | 200
Fc1cccc(CN2CCCCCCC2)c1 | -0.14 | 0.9 | -1.0 | 0.217 | -0.432 | 8.9 | / | /
COc1ccc(OC)c2sc(N3CCCCC3)nc12 | -1.17 | 1 | -0.8 | -0.331 | -4.17* | 18.5 | 386* | 252
CC(=O)Nc1c2c(nn1-c1ccc(C)cc1C)CSC2 | -1.4 | 0.8 | -0.1 | -0.309 | -1.92* | -19.0 | 641 | 259
CCOC(=O)C1CCCN(C(=O)c2cc3c(C)nc4ccccc4c3o2)C1 (stereo not given) | 0.967 | 1 | -1.8 | -0.438 | -2.68* | -36.5 | 486* | 143*
COc1ccc(C2C(C(=O)N3CCOCC3)c3ccccc3C(=O)N2c2ccc(OC)cc2)cc1 (stereo not given) | 0.913 | 1 | -0.4 | -0.193 | -12.9* | -23.2 | 701 | 232
CCCCCC#CCC#CCC#CCC#CCCCC(=O)O | 0.217 | 0.9 | -2.4 | -0.708 | 0.455 | 9.2 | / | /
CCN(CC)C(=O)COc1ccc(-c2nnc(N3CCCCC3)c3ccccc23)cc1 | -0.59 | 0.9 | -1.1 | -0.329 | -2.91* | -1.1 | 531* | 181
Oc1ccccc1Oc1ncc(Br)c(N2CCOCC2)n1 | 3.05 | 1 | -0.5 | -0.346 | -16.9* | -2.9 | 16* | 258
O=C(NCC1CCCO1)c1c(O)c2c([nH]c1=O)CCCC2 (stereo not given) | 1.24 | 1 | 0.1 | 0.281 | -3.56* | -2.5 | 555 | 245
Cc1ccc(C(C)C)c(OCc2nc(-c3nonc3N)no2)c1 | / | 0.9 | 17.1* | -1.78 | -2.35* | 92.0* | 566 | 256
NC(=O)CN1C(=O)C2C3C=CC(C3)C2C1=O (stereo not given) | 0.562 | 1 | -0.5 | -0.48 | -1.73 | -18.5 | / | /
CCOC(=O)c1cnn2c(C)cc(-c3ccc(F)cc3)nc12 | -0.724 | 0.9 | -2.0 | -0.834 | 0.806 | -34.8 | / | /
CCOc1ccc2nc(NCCNC(=O)Nc3ccccc3)c(C#N)cc2c1 | 0.216 | 1.2 | -0.4 | 2.57 | 0.0143 | 30.9 | / | /
CCOC(=O)c1sc(NC(=O)c2c(C)noc2C)c(C(=O)OCC)c1C | 0.119 | 0.9 | -0.7 | 0.423 | 0.531 | 11.6 | / | /
CCOC(=O)Nc1ccc2c(c1)N(C(=O)CN1CCN(C)CC1)c1ccccc1S2 | 0.0143 | 1 | -0.7 | -0.699 | -13.1* | 6.5 | 46.3* | 226
COc1cccc(NC(=O)N2CCCC2C(=O)NC2CC2)c1 (stereo not given) | -1.54 | 0.9 | -0.9 | -0.299 | 0.0229 | -4.1 | / | /
CCC(Sc1nc2c(cnn2-c2ccccc2)c(=O)[nH]1)C(=O)OC (stereo not given) | -1.44 | 1 | 0.4 | -0.225 | -2.38* | -20.3 | 546 | 249
N#CCCN1CCN(C(CNS(=O)(=O)c2ccc(Cl)cc2)c2ccccc2)CC1 (stereo not given) | 0.309 | 0.9 | -0.6 | 0.936 | 1.83 | -14.6 | / | /
CCOC(=O)c1ccc(NC(=O)CCC(CC)C(=O)O)cc1 (stereo not given) | / | 0.9 | -2.7 | -0.99 | 0.252 | 5.9 | / | /
CC1(C)NC(=O)N(CC(O)COc2ccccc2C(=O)N2CCCCC2)C1=O (stereo not given) | 0.117 | 1 | -1.1 | -0.181 | 0.499 | 5.8 | / | /
Cn1c(C(=O)NCCN2CCN(Cc3ccccc3)CC2)cc2c(=O)n(C)c3ccccc3c21 | -0.541 | 0.9 | -1.3 | 0.0431 | -6.91* | -32.2 | 288* | 263
